Measured values published in ChEMBL document CHEMBL4152188, “Design, synthesis and biological evaluation of C(4) substituted monobactams as antibacterial agents against multidrug-resistant Gram-negative bacteria” (Eur J Med Chem, 2018).
Values after ≈ are worked out from the molar mass of the structure shown.

Experiments:
Type in all cases: functional
Escherichia coli [1] = test: Antibacterial activity against Escherichia coli isolate 210737 after 18 hrs in presence of BPL by CLSI broth microdilution method; settings: isolate 210737, 18 h
Summary of the method: (§1)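 CLSI broth microdilution against clinical isolates (ESBL E. coli, KPC-2 MDR K. pneumoniae, IMP-4 MDR P. aeruginosa; five per species). Iron limitation: Mueller-Hinton broth supplemented with 16 mg/liter 2,2'-bipyridyl to complex iron and induce iron uptake systems. Read-out: MIC.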

Escherichia coli [2] = test: Antibacterial activity against extended-spectrum beta-lactamase producing Escherichia coli isolate 209285 after 18 hrs in presence of BPL by CLSI broth microdilution method; settings: isolate 209285, 18 h; summary of the method: as §1
Escherichia coli [3] = test: Antibacterial activity against extended-spectrum beta-lactamase producing Escherichia coli isolate 208687 after 18 hrs in presence of BPL by CLSI broth microdilution method; settings: isolate 208687, 18 h; summary of the method: as §1
Escherichia coli [4] = test: Selectivity index, ratio of MIC for against extended-spectrum beta-lactamase producing Escherichia coli isolate 106342 to MIC for extended-spectrum beta-lactamase producing Escherichia coli isolate 106342 in presence of BPL
Pseudomonas aeruginosa [5] = test: Antibacterial activity against IMP-4 producing Pseudomonas aeruginosa isolate 209321 after 18 hrs in presence of BPL by CLSI broth microdilution method; settings: isolate 209321, 18 h; summary of the method: as §1
Pseudomonas aeruginosa [6] = test: Antibacterial activity against IMP-4 producing Pseudomonas aeruginosa isolate 209471 after 18 hrs in presence of BPL by CLSI broth microdilution method; settings: isolate 209471, 18 h; summary of the method: as §1
Pseudomonas aeruginosa [7] = test: Antibacterial activity against IMP-4 producing Pseudomonas aeruginosa isolate 207272 after 18 hrs in presence of BPL by CLSI broth microdilution method; settings: isolate 207272, 18 h; summary of the method: as §1
Pseudomonas aeruginosa [8] = test: Selectivity index, ratio of MIC for against IMP-4 producing Pseudomonas aeruginosa isolate 212886 to MIC for against IMP-4 producing Pseudomonas aeruginosa isolate 212886 in presence of BPL
Klebsiella pneumoniae [9] = test: Antibacterial activity against KPC-2 producing Klebsiella pneumoniae isolate 209735 after 18 hrs in presence of BPL by CLSI broth microdilution method; settings: isolate 209735, 18 h; summary of the method: as §1
Pseudomonas aeruginosa [10] = test: Selectivity index, ratio of MIC for against IMP-4 producing Pseudomonas aeruginosa isolate 209471 to MIC for against IMP-4 producing Pseudomonas aeruginosa isolate 209471 in presence of BPL
Klebsiella pneumoniae [11] = test: Antibacterial activity against KPC-2 producing Klebsiella pneumoniae isolate 209735 after 18 hrs by CLSI broth microdilution method; settings: isolate 209735, 18 h
Escherichia coli [12] = test: Antibacterial activity against extended-spectrum beta-lactamase producing Escherichia coli isolate 209285 after 18 hrs by CLSI broth microdilution method; settings: isolate 209285, 18 h
Escherichia coli [13] = test: Selectivity index, ratio of MIC for against extended-spectrum beta-lactamase producing Escherichia coli isolate 212648 to MIC for extended-spectrum beta-lactamase producing Escherichia coli isolate 212648 in presence of BPL
Pseudomonas aeruginosa [14] = test: Antibacterial activity against IMP-4 producing Pseudomonas aeruginosa isolate 208247 after 18 hrs by CLSI broth microdilution method; settings: isolate 208247, 18 h
Pseudomonas aeruginosa [15] = test: Selectivity index, ratio of MIC for against IMP-4 producing Pseudomonas aeruginosa isolate 209321 to MIC for against IMP-4 producing Pseudomonas aeruginosa isolate 209321 in presence of BPL
Klebsiella pneumoniae [16] = test: Antibacterial activity against KPC-2 producing Klebsiella pneumoniae isolate 212232 after 18 hrs in presence of BPL by CLSI broth microdilution method; settings: isolate 212232, 18 h; summary of the method: as §1
Klebsiella pneumoniae [17] = test: Antibacterial activity against KPC-2 producing Klebsiella pneumoniae isolate 209632 after 18 hrs by CLSI broth microdilution method; settings: isolate 209632, 18 h
Klebsiella pneumoniae [18] = test: Antibacterial activity against KPC-2 producing Klebsiella pneumoniae isolate 212229 after 18 hrs in presence of BPL by CLSI broth microdilution method; settings: isolate 212229, 18 h; summary of the method: as §1
Pseudomonas aeruginosa [19] = test: Antibacterial activity against IMP-4 producing Pseudomonas aeruginosa isolate 207272 after 18 hrs by CLSI broth microdilution method; settings: isolate 207272, 18 h
Klebsiella pneumoniae [20] = test: Antibacterial activity against KPC-2 producing Klebsiella pneumoniae isolate 212232 after 18 hrs by CLSI broth microdilution method; settings: isolate 212232, 18 h
Klebsiella pneumoniae [21] = test: Antibacterial activity against KPC-2 producing Klebsiella pneumoniae isolate 212423 after 18 hrs in presence of BPL by CLSI broth microdilution method; settings: isolate 212423, 18 h; summary of the method: as §1
Escherichia coli [22] = test: Selectivity index, ratio of MIC for against Escherichia coli isolate 210737 to MIC for Escherichia coli isolate 210737 in presence of BPL
Escherichia coli [23] = test: Antibacterial activity against extended-spectrum beta-lactamase producing Escherichia coli isolate 106342 after 18 hrs by CLSI broth microdilution method; settings: isolate 106342, 18 h
Escherichia coli [24] = test: Antibacterial activity against extended-spectrum beta-lactamase producing Escherichia coli isolate 106342 after 18 hrs in presence of BPL by CLSI broth microdilution method; settings: isolate 106342, 18 h; summary of the method: as §1
Escherichia coli [25] = test: Antibacterial activity against extended-spectrum beta-lactamase producing Escherichia coli isolate 212648 after 18 hrs in presence of BPL by CLSI broth microdilution method; settings: isolate 212648, 18 h; summary of the method: as §1
Klebsiella pneumoniae [26] = test: Antibacterial activity against KPC-2 producing Klebsiella pneumoniae isolate 209632 after 18 hrs in presence of BPL by CLSI broth microdilution method; settings: isolate 209632, 18 h; summary of the method: as §1
Escherichia coli [27] = test: Selectivity index, ratio of MIC for against extended-spectrum beta-lactamase producing Escherichia coli isolate 209285 to MIC for extended-spectrum beta-lactamase producing Escherichia coli isolate 209285 in presence of BPL
Pseudomonas aeruginosa [28] = test: Antibacterial activity against IMP-4 producing Pseudomonas aeruginosa isolate 209471 after 18 hrs by CLSI broth microdilution method; settings: isolate 209471, 18 h
Klebsiella pneumoniae [29] = test: Selectivity index, ratio of MIC for against KPC-2 producing Klebsiella pneumoniae isolate 209735 to MIC for against KPC-2 producing Klebsiella pneumoniae isolate 209735 in presence of BPL
Pseudomonas aeruginosa [30] = test: Selectivity index, ratio of MIC for against IMP-4 producing Pseudomonas aeruginosa isolate 208247 to MIC for against IMP-4 producing Pseudomonas aeruginosa isolate 208247 in presence of BPL
Klebsiella pneumoniae [31] = test: Selectivity index, ratio of MIC for against KPC-2 producing Klebsiella pneumoniae isolate 212232 to MIC for against KPC-2 producing Klebsiella pneumoniae isolate 212232 in presence of BPL
Klebsiella pneumoniae [32] = test: Selectivity index, ratio of MIC for against KPC-2 producing Klebsiella pneumoniae isolate 212229 to MIC for against KPC-2 producing Klebsiella pneumoniae isolate 212229 in presence of BPL
Escherichia coli [33] = test: Antibacterial activity against extended-spectrum beta-lactamase producing Escherichia coli isolate 208687 after 18 hrs by CLSI broth microdilution method; settings: isolate 208687, 18 h
Pseudomonas aeruginosa [34] = test: Antibacterial activity against IMP-4 producing Pseudomonas aeruginosa isolate 208247 after 18 hrs in presence of BPL by CLSI broth microdilution method; settings: isolate 208247, 18 h; summary of the method: as §1
Klebsiella pneumoniae [35] = test: Antibacterial activity against KPC-2 producing Klebsiella pneumoniae isolate 212229 after 18 hrs by CLSI broth microdilution method; settings: isolate 212229, 18 h
Pseudomonas aeruginosa [36] = test: Antibacterial activity against IMP-4 producing Pseudomonas aeruginosa isolate 212886 after 18 hrs by CLSI broth microdilution method; settings: isolate 212886, 18 h
Escherichia coli [37] = test: Antibacterial activity against Escherichia coli isolate 210737 after 18 hrs by CLSI broth microdilution method; settings: isolate 210737, 18 h
Klebsiella pneumoniae [38] = test: Selectivity index, ratio of MIC for against KPC-2 producing Klebsiella pneumoniae isolate 209632 to MIC for against KPC-2 producing Klebsiella pneumoniae isolate 209632 in presence of BPL
Klebsiella pneumoniae [39] = test: Selectivity index, ratio of MIC for against KPC-2 producing Klebsiella pneumoniae isolate 212423 to MIC for against KPC-2 producing Klebsiella pneumoniae isolate 212423 in presence of BPL
Escherichia coli [40] = test: Antibacterial activity against extended-spectrum beta-lactamase producing Escherichia coli isolate 212648 after 18 hrs by CLSI broth microdilution method; settings: isolate 212648, 18 h
Pseudomonas aeruginosa [41] = test: Selectivity index, ratio of MIC for against IMP-4 producing Pseudomonas aeruginosa isolate 207272 to MIC for against IMP-4 producing Pseudomonas aeruginosa isolate 207272 in presence of BPL
Pseudomonas aeruginosa [42] = test: Antibacterial activity against IMP-4 producing Pseudomonas aeruginosa isolate 212886 after 18 hrs in presence of BPL by CLSI broth microdilution method; settings: isolate 212886, 18 h; summary of the method: as §1
Escherichia coli [43] = test: Selectivity index, ratio of MIC for against extended-spectrum beta-lactamase producing Escherichia coli isolate 208687 to MIC for extended-spectrum beta-lactamase producing Escherichia coli isolate 208687 in presence of BPL
Pseudomonas aeruginosa [44] = test: Antibacterial activity against IMP-4 producing Pseudomonas aeruginosa isolate 209321 after 18 hrs by CLSI broth microdilution method; settings: isolate 209321, 18 h
Klebsiella pneumoniae [45] = test: Antibacterial activity against KPC-2 producing Klebsiella pneumoniae isolate 212423 after 18 hrs by CLSI broth microdilution method; settings: isolate 212423, 18 h

`CC(C)C(O/N=C(\C(=O)N[C@@H]1C(=O)N(S(=O)(=O)O)[C@@H]1CSc1nnnn1C)c1csc(N)n1)c1cc(=O)c(O)cn1O` (stereo not given in full) gave an MIC (Escherichia coli [1]) of 0.25 µg/mL, an MIC (Escherichia coli [2]) of 0.25 µg/mL and an MIC (Escherichia coli [3]) of 0.06 µg/mL. For the same molecule, the “Selectivity Index” value (Escherichia coli [4]) was 2, the MIC (Pseudomonas aeruginosa [5]) was 32 µg/mL and the MIC (Pseudomonas aeruginosa [6]) was 64 µg/mL. The MIC (Pseudomonas aeruginosa [7]) was 16 µg/mL, the “Selectivity Index” value (Pseudomonas aeruginosa [8]) was over 2 and the MIC (Klebsiella pneumoniae [9]) was 0.5 µg/mL. For the same molecule, the “Selectivity Index” value (Pseudomonas aeruginosa [10]) was 1, the MIC (Klebsiella pneumoniae [11]) was 2 µg/mL (≈ 3.1 µM) and the MIC (Escherichia coli [12]) was 1 µg/mL (≈ 1.55 µM). The “Selectivity Index” value (Escherichia coli [13]) was 2, the MIC (Pseudomonas aeruginosa [14]) was 32 µg/mL (≈ 49.6 µM) and the “Selectivity Index” value (Pseudomonas aeruginosa [15]) was 2. For the same molecule, the MIC (Klebsiella pneumoniae [16]) was 0.25 µg/mL, the MIC (Klebsiella pneumoniae [17]) was 1 µg/mL (≈ 1.55 µM) and the MIC (Klebsiella pneumoniae [18]) was 0.5 µg/mL. For the same molecule, the MIC (Pseudomonas aeruginosa [19]) was 32 µg/mL (≈ 49.6 µM), the MIC (Klebsiella pneumoniae [20]) was 2 µg/mL (≈ 3.1 µM) and the MIC (Klebsiella pneumoniae [21]) was 1 µg/mL. For the same molecule, the “Selectivity Index” value (Escherichia coli [22]) was 2, the MIC (Escherichia coli [23]) was 1 µg/mL (≈ 1.55 µM) and the MIC (Escherichia coli [24]) was 0.5 µg/mL. For the same molecule, the MIC (Escherichia coli [25]) was 0.25 µg/mL, the MIC (Klebsiella pneumoniae [26]) was 1 µg/mL and the “Selectivity Index” value (Escherichia coli [27]) was 4. For the same molecule, the MIC (Pseudomonas aeruginosa [28]) was 64 µg/mL (≈ 99.3 µM), the “Selectivity Index” value (Klebsiella pneumoniae [29]) was 4 and the “Selectivity Index” value (Pseudomonas aeruginosa [30]) was 2. The “Selectivity Index” value (Klebsiella pneumoniae [31]) was 8, the “Selectivity Index” value (Klebsiella pneumoniae [32]) was 2 and the MIC (Escherichia coli [33]) was 0.125 µg/mL (≈ 0.194 µM). For the same molecule, the MIC (Pseudomonas aeruginosa [34]) was 16 µg/mL, the MIC (Klebsiella pneumoniae [35]) was 1 µg/mL (≈ 1.55 µM) and the MIC (Pseudomonas aeruginosa [36]) was over 64 µg/mL. The MIC (Escherichia coli [37]) was 0.5 µg/mL (≈ 0.776 µM), the “Selectivity Index” value (Klebsiella pneumoniae [38]) was 1 and the “Selectivity Index” value (Klebsiella pneumoniae [39]) was 2. The MIC (Escherichia coli [40]) was 0.5 µg/mL (≈ 0.776 µM), the “Selectivity Index” value (Pseudomonas aeruginosa [41]) was 2 and the MIC (Pseudomonas aeruginosa [42]) was 32 µg/mL. The “Selectivity Index” value (Escherichia coli [43]) was 2, the MIC (Pseudomonas aeruginosa [44]) was 64 µg/mL (≈ 99.3 µM) and the MIC (Klebsiella pneumoniae [45]) was 2 µg/mL (≈ 3.1 µM).
